# Assay results taken from the RNAGym collection of RNA variant scans (doi:10.1126/science.aae0568).
# Fewer inactive variants are shown than the library holds.
# B1: tRNA (parent)
# chain: GUUCCGUUGGCGUAAUGGUAACGCGUCUCCCUCCUAAGGAGAAGACUGCGGGUUCGAGUCCCGUACGGAACG
# Variants of: B1
# Test: yeast fitness relative to wild type (ratio to wild type); higher = fitter; tRNA-Arg(CCU), competitive growth, 37 C, YPD
# Outline: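 Variants of the tRNA-Arg(CCU) gene, chemically synthesised with a 3% per-site mutation rate at 69 sites, were placed at the native genomic locus in Saccharomyces cerevisiae. The pooled strains were competed in YPD at 37°C for 24 hours in six parallel replicates. Gene amplicons from the start population and from each end population were read by 100-nucleotide paired-end sequencing. Darwinian fitness relative to wild type came from changes in genotype frequencies; genotypes needed ≥ 100 starting reads, and estimates < 0.5 were set to 0.5.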
row,Variant,yeast fitness
1,A37U A70C,0.917
2,A37G A40U G58C,0.729
3,A37U A69C,0.796
4,A37U A69U,0.723
5,A37U U64C,0.77
6,G38A A40U G50C C60G A65U,≤ 0.5
7,G38C C46U A69U A70G,≤ 0.5
8,G38A G39A A42G C46G,0.537
9,G38C C62U U64C A70U,≤ 0.5
10,A37G A42G A70U,0.539
11,G38C C66U,0.664
12,G38C C66A,0.561
13,G38C A43G C49G G51A,≤ 0.5
14,A37U G51A U53G U54C,≤ 0.5
15,G38A A40G,0.82
16,G38A A40C,0.624
17,G38C A65G,0.771
18,A37G G52A,0.583
19,A37G G52C,≤ 0.5
20,A37U C49A G52A C55U G56A,0.529
21,G38C A42G U64G,0.781
22,G38C G41C,0.614
23,G38A G39C C60A C66G,≤ 0.5
24,G38A A42C A45U G52A,≤ 0.5

row,Variant,yeast fitness
1,A37G A40G A45U,0.566
2,A37C G41A,1.01
3,G38A C55U A57G,≤ 0.5
4,A37G C49G,0.788
5,A37G C49A,0.546
6,A37G G56A,0.825
7,G38C C55U,0.545
8,G38C C55G,0.617
9,G38A A40C G56A C60U C61G G67U,≤ 0.5
10,A37G C61A G63C,≤ 0.5
11,A37U C46G U54C C61A,0.543
12,A37U G56A A65C,0.5
13,G38A C49A A70U,0.729
14,G38C C60A,≤ 0.5
15,A37U G58C,0.789
16,A37G C60G G68A,≤ 0.5
17,G38A A70C,0.942
18,G38A A70G,0.998
19,G38A A70U,0.953
20,A37U U47C U53G A69U,≤ 0.5
21,G38C G41C C55U G67C,≤ 0.5
22,G38C A42C C49A,≤ 0.5
23,A37U A40C G58A,0.591
24,A37C U53A,0.632

row,Variant,yeast fitness
1,A37U C55U C61G A65U A70U,≤ 0.5
2,A37U C49A,0.712
3,A37U C49G,0.652
4,A37U A43G G63A G67C A70G,0.802
5,A37U G51A,0.57
6,A37U G44C,0.784
7,A37U G44A,0.602
8,A37U C61U A70G,0.572
9,G38C G41C G50U A65G,≤ 0.5
10,A37U G68A,0.736
11,A37G U59C,0.741
12,G38A G67C,0.776
13,G38A G67U,0.803
14,A37C G58A,0.844
15,A37C U54C,0.799
16,A37U A40U U64C G67A,≤ 0.5
17,G38A G41C A69U,0.822
18,G38C C46A U59C,≤ 0.5
19,G38A U47G,0.574
20,G38C C49G G50C C61U,0.555
21,G38A C60A,0.646
22,G38A C60G,0.623
23,A37G G41C A43U,≤ 0.5
24,G38A U47C C66U,0.555

row,Variant,yeast fitness
1,A37C G44A,0.776
2,G38A U47C C62U,0.539
3,A37U C46G C55A U59C C61A C62U,0.524
4,A37G G63C,0.66
5,A37G G63A,0.62
6,A37G G68C,0.665
7,A37G G68A,0.88
8,G38A G48A C49G A70U,≤ 0.5
9,G38C A45G A70C,0.548
10,G38A C66A,0.72
11,G38A C66U,0.909
12,A37C G51A G67A,0.584
13,G38C A40U A42G G51A C60U G68A,≤ 0.5
14,A37U G67C,0.619
15,G38C A40U G67A,≤ 0.5
16,G38C G41C C55U,≤ 0.5
17,G38C G39C C46U C66U A69U,≤ 0.5
18,A37G C62G,0.676
19,A37U A42G A45U C66U,≤ 0.5
20,A37U G51A G52C U59C,0.619
21,A37U A57C G58A A69U A70C,0.542
22,A37U G38A U59A,≤ 0.5
23,A37C G39C G50C,≤ 0.5
24,A37U C62U,0.859

row,Variant,yeast fitness
1,A37C G41C A45G,≤ 0.5
2,A37C G41A C49U C60G,≤ 0.5
3,A37C U47C,0.81
4,A37U C60U,0.519
5,A37U C60G,0.516
6,G38A C61G G68C,≤ 0.5
7,G38C C46A,0.819
8,A37U C62U G67A,≤ 0.5
9,G38C C66G G67U,≤ 0.5
10,G38A C49U,1.03
11,A37U U53G A65U,≤ 0.5
12,A37G A43G C55A G56A,0.6
13,G38C C62U A70U,0.533
14,A37G G39A C62A A69C,≤ 0.5
15,A37G A45C C46A,0.579
16,A37G A45G G48A,0.557
17,A37U A43U G48C,0.514
18,G38A C49U U54C,≤ 0.5
19,A37C G52C,0.537
20,G38A G48A C49G,0.525
21,G38A G52C G56A,0.609
22,G38C G52C,0.502
23,A37C U64G,0.684
24,G38A C55A,0.71

row,Variant,yeast fitness
1,A37G G44C A57U G63C,≤ 0.5
2,A37U U47G A57C,≤ 0.5
3,G38C A69C,0.722
4,G38C A69U,0.788
5,G38A A40U G50C C60G,≤ 0.5
6,A37U G48C U59C,0.533
7,A37G C55A G58C G68C,≤ 0.5
8,A37G U53A,≤ 0.5
9,G38A C62A C66G,0.804
10,A37C G56A A69U,0.647
11,A37G A69U,0.856
12,A37U A65U C66G,≤ 0.5
13,G38A A57G,0.854
14,A37U A45C G52C,≤ 0.5
15,G38C A70U,0.628
16,G38A A43G A69C,≤ 0.5
17,A37U A43C U53A U54C,≤ 0.5
18,A37U G44A U54A C62G C66G A69G,≤ 0.5
19,G38C C49U C62U A69U,0.819
20,A37G U53C C62G,0.594
21,G38A C61U,0.931
22,G38A A65U,0.739
23,A37U G44A C49U A57C C61G,≤ 0.5
24,G38A G48A A65G,0.559

row,Variant,yeast fitness
1,A37G A45U U59A,≤ 0.5
2,A37U C49A C62U,0.579
3,A37C G56A,0.829
4,A37U G52A A57C C60A,≤ 0.5
5,G38C C46G C55G C61G,≤ 0.5
6,A37C G63A,0.612
7,A37C G63C,0.663
8,G38C A42G,0.655
9,G38C A42C,0.595
10,A37G U64A,0.61
11,A37U A45C,0.64
12,A37U A45G,0.777
13,G38C A42G C62U,≤ 0.5
14,A37U G48C G68U,0.57
15,G38A A69U,1.04
16,A37G C61A C66U,≤ 0.5
17,G38A G48A G50A,≤ 0.5
18,G38A A40G C66A,0.597
19,G38A U53A,0.587
20,G38A U53C,0.799
21,A37G G63C G68C,≤ 0.5
22,A37U G51A C66G,≤ 0.5
23,A37U C61A,≤ 0.5
